Published values gathered from unrelated publications.
Target: Activin receptor type-1 (ACVR1, Homo sapiens, UniProt Q04771)
Sequence (Q04771 21-509, as in one of the studies): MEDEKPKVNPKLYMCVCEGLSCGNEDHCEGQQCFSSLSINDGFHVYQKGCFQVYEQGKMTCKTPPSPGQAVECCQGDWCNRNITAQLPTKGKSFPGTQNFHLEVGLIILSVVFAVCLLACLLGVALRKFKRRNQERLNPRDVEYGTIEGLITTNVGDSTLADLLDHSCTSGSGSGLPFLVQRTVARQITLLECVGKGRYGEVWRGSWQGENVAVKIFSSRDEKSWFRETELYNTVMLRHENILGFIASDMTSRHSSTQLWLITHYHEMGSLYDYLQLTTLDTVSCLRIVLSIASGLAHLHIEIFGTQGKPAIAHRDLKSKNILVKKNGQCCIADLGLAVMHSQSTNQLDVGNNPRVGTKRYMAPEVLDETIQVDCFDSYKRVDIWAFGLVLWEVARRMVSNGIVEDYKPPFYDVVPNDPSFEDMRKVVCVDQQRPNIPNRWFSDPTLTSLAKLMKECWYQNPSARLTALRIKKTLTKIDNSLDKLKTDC

SMILES | read-out | mode | method | concentration | quantity | value
CC(C)S(=O)(=O)c1ccc2nccc(Nc3ccc4sc(C5CCCC5)nc4c3)c2c1 | enzyme activity | inhibitor | – | 1 µM | activity vs control | 111%
COc1ccc2oc(-c3ccc4nc(N)oc4c3)c/c(=N\c3ccccc3NC(=O)CCN)c2c1 | binding | – | – | 1 µM | remaining binding | 104%
COc1ccc2[nH]c3c4[nH]c5ccc(OC)cc5c4c4c(c3c2c1)C(=O)NC4=O | binding | – | competition with immobilised ligand | 1 µM | remaining binding | 77%
C1=C/COCc2cc(ccc2OCCN2CCCC2)Nc2nccc(n2)-c2cccc(c2)COC/1 | binding | – | – | 0.1 µM | remaining binding | 3.7%
CO[C@@H]1[C@H](N(C)C(=O)c2ccccc2)C[C@H]2O[C@]1(C)n1c3ccccc3c3c4c(c5c6ccccc6n2c5c31)C(=O)NC4 | enzyme activity | inhibitor | – | 1 µM | inhibition | 0%
CCCCC(=O)Nc1ccc(-c2ccc3ncn(CCC)c(=O)c3c2)cn1 | binding | – | competition with immobilised ligand | 0.5 µM | remaining binding | 100%
C=CC(=O)N1CCC([C@@H]2CCNc3c(C(N)=O)c(-c4ccc(Oc5ccccc5)cc4)nn32)CC1 | cell-free assay | – | – | 1 µM | inhibition | 13%
CN1CCN(C(=O)c2ccc(NC(=O)Nc3ccc(N(C)c4ccnc(Nc5ccc(CS(C)(=O)=O)cc5)n4)cc3)cc2)CC1 | binding | – | competition with immobilised ligand | 1 µM | remaining binding | 28%
